Where no end group is shown, it is not given here. The star is where a group is joined. Bz = O=C(c1ccccc1)*
Legend:
[1] = target: AF9 YEATS domain (2-138) (human) (UniProt P42568); test: ITC
[2] = test system: nuclear Kbz in HEK 293T and HCT116 cells; test: Immunofluorescence staining of Kbz after NaBz treatment; type: cell-based, human; conditions: 10 mM NaBz, 24 h
How it was run: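 Cells were fixed in 4% formaldehyde for 20 min at RT, permeabilized on ice with 0.5% Triton X-100 for 10 min, and blocked in 3% BSA for 1 h. Anti-pan Kbz (1:500) was applied overnight at 4°C, then Alexa Fluor 594 anti-mouse (1:1000) for 1 h. Mounted with DAPI; confocal imaging.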

[3] = test system: histone Kbz and Kac in mouse intestinal epithelial cells; test: NaBz water feeding in mice, western blot of histone Kbz and Kac; type: in vivo, C57BL/6N mice; conditions: ten days of NaBz water feeding at 10, 20 and 50 mM
How it was run: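 SPF-housed mice drank NaBz water for 10 days. Intestinal tissue was shaken at 200 rpm, 37°C, 20 min in HBSS (no Ca²⁺/Mg²⁺) with 10 mM HEPES, 5 mM EDTA, 1 mM DTT and 3% FBS. Released epithelial cells were pelleted at 1500 rpm, 4°C. Total histones were kit-extracted and BCA-quantified, then run on SDS-PAGE and PVDF. Primary antibodies overnight at 4°C; HRP secondary 1:5,000; ECL. Histone H4 served as loading control; duplicate mice.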

[4] = test system: histone Kbz in HEK 293T, HeLa, HCT116 and HepG2 cells; test: Western blot of core histone Kbz levels after NaBz treatment; type: cell-based, human; conditions: 24-h treatment with NaBz at various concentrations
[5] = target: YEATS2 YEATS domain (201-332) (human) (UniProt Q9ULM3); test: ITC
Sequence of YEATS2 YEATS domain (201-332) (human) (Q9ULM3 201-332): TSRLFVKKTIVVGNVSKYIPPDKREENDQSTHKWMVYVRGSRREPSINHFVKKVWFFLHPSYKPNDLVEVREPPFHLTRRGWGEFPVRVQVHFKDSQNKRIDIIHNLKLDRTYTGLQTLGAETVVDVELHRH

[6] = target: YEATS2 YEATS domain (201-332) S230F (human) (UniProt Q9ULM3); test: ITC
Sequence of YEATS2 YEATS domain (201-332) S230F (human) (Q9ULM3 201-332 S230F): as the sequence (Q9ULM3 201-332) above, with S30F counted along it

[7] = target: T1, AF9 YEATS domain (2-138) F28S (human, UniProt P42568 2-138, F28S); test: ITC
T1 sequence (looked up): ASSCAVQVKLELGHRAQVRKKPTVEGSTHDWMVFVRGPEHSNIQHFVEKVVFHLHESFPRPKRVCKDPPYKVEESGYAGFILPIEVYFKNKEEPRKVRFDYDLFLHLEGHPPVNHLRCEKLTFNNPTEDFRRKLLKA

histone H3_(2-16)K9bz peptide (from UniProt P68431 3-17)
Kd [1]: 5.97 µM

O=C([O-])c1ccccc1.[Na+] [NaBz, Sodium benzoate]
nuclear Kbz signals (immunofluorescence) [2]: lightened up | pan Kac level of histone in mouse intestinal epithelial cells [3]: not stimulated | histone Kbz signal in mouse intestinal epithelial cells ([3]; two mice per concentration): clearly boosted | signals of histone Kbz (pan Kbz western blot) [4]: upregulated in a dose-dependent manner

histone H3_(15-39)K27bz peptide (from UniProt P68431 16-40)
Kd [5]: 21.6 µM | dH [6]: -6.8 kcal/mol

RTKQTARK(Bz)STGGKAP (peptide, UniProt P68431 3-17, looked up) [histone H3_(2-16)K9bz peptide]
fold binding enhancement over WT AF9 YEATS [7]: ~1.6 fold
